Measured values published in article PMC5035717 (Cell, 2016).
Changes are numbered by the printed parent chain. Entries after “also recorded” stand apart in the source; their conditions may differ. Where two headings read alike, the source gives them in different places. Blank lines part the entries; values can stand above or below the compound they belong to.

Columns and labels:
[1] = test system: endogenous Smo in NIH-3T3 cells; assay: Ciliary recruitment of endogenous Smo in sterol-depleted NIH-3T3 cells; format: cell-based; conditions: for Recruitment of endogenous Smo to cilia: agent alone; for Rescue of Smo recruitment to cilia in response to Shh: sterols added back as MCD complexes (100 μM)
Method in brief: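 Confluent NIH-3T3 cells starved overnight in DMEM, then sterol-depleted with 1.5% MCD for 30 min. Kept in DMEM with 40 μM pravastatin throughout. Sterols added back 1 h as MCD complexes, then overnight with agents or Shh (conditioned medium from 293T cells expressing human Shh aa 1–197). Stained with anti-acetylated tubulin (1:5000) and anti-mSmo (1 μg/mL final); ciliary Smo intensity quantified automatically.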

XSmoG84S ectodomain [2] = biological target: T1, XSmoG84S ectodomain (Xenopus laevis, UniProt Q98SW5, G84S); conditions: read-out: IC50, competition of BODIPY-cyclopamine binding
T1 sequence (Q98SW5 35-189 G84S): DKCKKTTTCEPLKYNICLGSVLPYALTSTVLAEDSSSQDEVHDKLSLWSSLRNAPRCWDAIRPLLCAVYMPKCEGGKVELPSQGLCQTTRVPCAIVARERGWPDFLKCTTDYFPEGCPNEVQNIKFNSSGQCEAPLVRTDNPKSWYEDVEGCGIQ
Method in brief: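 Purified E. coli-expressed Xenopus Smo G84S ectodomain incubated with BODIPY-cyclopamine (5 nM) and varying concentrations of unlabeled competitor for 1 h at room temperature. Fluorescence polarization read on a plate reader and converted to anisotropy. Measured in triplicate; IC50 obtained by fitting competition curves.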

mSmoG115S = mSmoG115S (Mus musculus, UniProt P56726, G115S); assay: Hh pathway activity by qPCR for Gli1 in Smo-null cells rescued with mSmoG115S; format: cell-based
XSmo ectodomain [3] = biological target: T2, XSmo ectodomain (Xenopus laevis, UniProt Q98SW5); assay: Circular dichroism; format: binding; conditions: small molecule 25 μM; CD signal at 225 nm; protein alone Tm=62.1°C
T2 sequence (Q98SW5 35-189): T1 sequence (Q98SW5 35-189 G84S) with S50G

XSmo ectodomain [4] = biological target: T2, XSmo ectodomain; format: binding
mSmoE164L = mSmoE164L (Mus musculus, UniProt P56726, E164L); assay: Hh pathway activity by qPCR for Gli1 in Smo-null cells rescued with mSmoE164L; format: cell-based
mSmoG115F = mSmoG115F (Mus musculus, UniProt P56726, G115F); assay: Hh pathway activity by qPCR for Gli1 in Smo-null cells rescued with mSmoG115F; format: cell-based
mSmoG115S/E164L = mSmoG115S/E164L (Mus musculus, UniProt P56726, E164L/G115S); format: cell-based
[5] = test system: Hh signaling in NIH-3T3 cells; assay: Synergy with Shh in activating Hh signaling in NIH-3T3 cells; format: cell-based, mouse
mSmoD99A = mSmoD99A (Mus musculus, UniProt P56726, D99A); assay: Hh pathway activity by qPCR for Gli1 in Smo-null cells rescued with mSmoD99A; format: cell-based
XSmoCRD = biological target: T3, XSmoCRD (Xenopus laevis, UniProt Q98SW5); assay: Fluorescence polarization binding of BODIPY probes to purified XSmoCRD; conditions: XSmoCRD (amino acids 35–154), probe 5 nM
T3 sequence (Q98SW5 35-154): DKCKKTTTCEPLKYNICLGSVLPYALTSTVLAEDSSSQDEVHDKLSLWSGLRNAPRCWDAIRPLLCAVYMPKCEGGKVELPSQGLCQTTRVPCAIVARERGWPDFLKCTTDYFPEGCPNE
Method in brief: (§1)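 Xenopus Smo CRD (aa 35–154) or ectodomain (aa 35–189; wild type or G84S) expressed in E. coli as thioredoxin-His6 fusions. Purified by Ni-NTA, glutathione redox refolding and size exclusion. Increasing protein amounts mixed with BODIPY FL probes (5 nM) in 20 mM HEPES pH 7.5, 100 mM NaCl, 1 h at room temperature. FP converted to anisotropy; triplicate; Kd from curve fitting.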

mSmoD477G/E522K = mSmoD477G/E522K (Mus musculus, UniProt P56726, D477G/E522K); assay: BODIPY-cyclopamine binding to mCherry-tagged mSmoD477G/E522K in 293T cells; conditions: 50 nM
Method in brief: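 mCherry-tagged mutant mSmo transiently expressed in 293T cells. Cells washed into serum-free OptiMEM, then incubated 1 h with BODIPY-cyclopamine, with or without SANT1 competitor (10 μM). Fixed in 3.6% formaldehyde/PBS for 30 min at room temperature and washed with TBST. BODIPY and mCherry signals imaged by epifluorescence microscopy.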

XSmo ectodomain [6] = biological target: T2, XSmo ectodomain; assay: Fluorescence polarization binding of BODIPY probes to purified XSmo ectodomain; conditions: XSmo ectodomain (amino acids 35–189), probe 5 nM
Method in brief: as §1

XSmoG84S ectodomain [7] = biological target: T1, XSmoG84S ectodomain; format: binding
Method in brief: as §1

wild-type mSmo = wild-type mSmo (Mus musculus, UniProt P56726); format: cell-based; conditions: for Effect on Hh pathway activity (Gli1 mRNA): mSmo, irrespective of sterol depletion; for Activation of Hh signaling (in words): wild-type mSmo, sterols delivered as MCD complexes
mSmoΔCRD [8] = assay: Ciliary localization of mSmoΔCRD in rescued Smo-null cells; format: cell-based, mouse; conditions: with or without sterol depletion
Method in brief: (§2)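 Smo-null cells rescued with the mSmo construct, grown on glass coverslips. Confluent cultures starved overnight in DMEM, then sterol-depleted with 1.5% MCD in DMEM for 30 min. Later incubations with agents in DMEM plus 40 μM pravastatin. Immunofluorescence used anti-acetylated tubulin as cilia marker; ciliary Smo intensity quantified by automated image analysis, at least 300 cilia per condition.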

mSmoΔCRD [9] = format: cell-based, mouse; conditions: irrespective of sterol depletion
mSmo = mSmo (Mus musculus, UniProt P56726); assay: Ciliary localization of mSmo in rescued Smo-null cells; format: cell-based; conditions: with or without sterol depletion
Method in brief: as §2

Compound: CC(C)CCC[C@@H](C)[C@H]1CC[C@H]2[C@@H]3C(O)C=C4C[C@@H](O)CC[C@]4(C)[C@H]3CC[C@]12C (stereo partly shown) [7-hydroxycholesterol]
Recruitment of endogenous Smo to cilia [1]: inactive

Compound: CCCCC[C@@](C)(O)[C@H]1CC[C@H]2[C@@H]3CC=C4C[C@@H](O)CC[C@]4(C)[C@H]3CC[C@@]21C [20(R)-OHC-Pent]
IC50 (XSmoG84S ectodomain [2]): 5.5 µM

Compound: CC(C)CCC[C@](C)(O)[C@H]1CC[C@H]2[C@@H]3CC=C4C[C@@H](O)CC[C@]4(C)[C@H]3CC[C@@]21C [20(S)-OHC, 20(S)-hydroxycholesterol]
Melting temperature (Tm) of XSmo ectodomain (XSmo ectodomain [3]): 66.5 °C
IC50 (XSmo ectodomain [4]): 1.8 µM

Compound: C[C@H](CCCC(C)(C)F)[C@H]1CC[C@H]2[C@@H]3CC=C4C[C@@H](O)CC[C@]4(C)[C@H]3CC[C@]12C [25F-cholesterol, 25-fluorocholesterol]
Rescue of Smo recruitment to cilia in response to Shh [1]: rescued

Compound: CC1=C2CC3C(CC=C4C[C@@H](O)CCC43C)C2CCC12O[C@@H]1CC(C)CN(CCNC(=O)CCCCCNC(=O)CCC3=[N+]4C(=Cc5c(C)cc(C)n5[B-]4(F)F)C=C3)C1C2C (stereo partly shown) [BODIPY-cyclopamine]
Kd (XSmoCRD): 0.389 µM
Binding to mSmoD477G/E522K in cells (fluorescence microscopy) (mSmoD477G/E522K): does not bind
Kd (XSmo ectodomain [6]): 0.434 µM
Kd (XSmoG84S ectodomain [7]): 0.621 µM

Compound: C[C@H](CCCC(F)(C(F)(F)F)C(F)(F)F)[C@H]1CC[C@H]2[C@@H]3CC=C4C[C@@H](O)CC[C@]4(C)[C@H]3CC[C@]12C [F7-cholesterol]
Rescue of Smo recruitment to cilia in response to Shh [1]: rescued

Compound: CNC1CCC(N(Cc2cccc(-c3ccncc3)c2)C(=O)c2sc3ccccc3c2Cl)CC1 (stereo not shown) [SAG]
Effect on Hh pathway activity (Gli1 mRNA) (wild-type mSmo): activated
Ciliary localization of mSmoΔCRD (mSmoΔCRD [8]): accumulate in cilia
Effect on Hh pathway activity (Gli1 mRNA) (mSmoΔCRD [9]): activated
Ciliary localization of mSmo (mSmo): accumulate in cilia
Activation of Hh signaling (in words) (mSmoD99A): robust activation
Recruitment of endogenous Smo to cilia [1]: strongly recruit

Compound: Cc1nn(-c2ccccc2)c(C)c1/C=N/N1CCN(Cc2ccccc2)CC1 [SANT1]
Effect on Hh pathway activity (Gli1 mRNA) (wild-type mSmo): inhibited
Ciliary localization of mSmoΔCRD (mSmoΔCRD [8]): reduced
Effect on Hh pathway activity (Gli1 mRNA) (mSmoΔCRD [9]): inhibited
Ciliary localization of mSmo (mSmo): reduced

Compound: CC(C)CCC[C@@H](C)[C@H]1CC[C@H]2[C@@H]3CC[C@H]4C[C@@H](O)CC[C@]4(C)[C@H]3CC[C@]12C [cholestanol]
Melting temperature (Tm) of XSmo ectodomain (XSmo ectodomain [3]): 62.9 °C
Activation of Hh signaling (in words) (wild-type mSmo): inactive
Binding to XSmo ectodomain (in words) (XSmo ectodomain [4]; competition of BODIPY-cyclopamine): inactive; also recorded: does not bind

Compound: CC1=C2C[C@H]3[C@@H](CC=C4C[C@@H](O)CC[C@@]43C)[C@@H]2CC[C@]12O[C@@H]1C[C@H](C)CN[C@H]1[C@H]2C [cyclopamine]
Melting temperature (Tm) of XSmo ectodomain (XSmo ectodomain [3]): 66.6 °C
IC50 (XSmo ectodomain [4]): 4.5 µM

Now from value to compound, other results behind:

Activation of Hh signaling (in words) (mSmoG115S): strongly activated
Compound: CC(C)CCC[C@@](C)(O)[C@H]1CC[C@H]2[C@@H]3CC=C4C[C@@H](O)CC[C@]4(C)[C@H]3CC[C@@]21C [20(R)-OHC]

Activation of Hh signaling (in words) (mSmoE164L): significantly decreases activation
Activation of Hh signaling (in words) (mSmoG115F): does not activate
Activation of Hh signaling (in words) (mSmoG115S/E164L): do not respond
Activation of Hh signaling (in words) (mSmoG115S): reduced
IC50 (XSmoG84S ectodomain [2]): 44 µM
Activation of Hh signaling (in words) (mSmoD99A): do not respond
Compound: CCCCCC(C)(O)[C@H]1CC[C@H]2[C@@H]3CC=C4C[C@@H](O)CC[C@]4(C)[C@H]3CC[C@]12C (stereo partly drawn) [20(S)-OHC-Pent]
Synergy with Shh [5]: does not synergize

Melting temperature (Tm) of XSmo ectodomain (XSmo ectodomain [3]): 65.3 °C
Synergy with Shh (wild-type mSmo; Smo-null cells rescued with wild type mSmo, sterols 5 μM as MCD complexes): synergizes
Rescue of mSmo activation by Shh after sterol depletion (wild-type mSmo; add-back 100 μM MCD complex): rescues
Activation of Hh signaling (in words) (wild-type mSmo): activate
Activation of Hh signaling (in words) (wild-type mSmo; listed as Cholesterol): activates Hh signaling
Activation of Hh signaling (in words) (mSmoG115F): responds
Activation of Hh signaling (in words) (mSmoG115S/E164L): activate
IC50 (XSmo ectodomain [4]): 2.4 µM
Activation of Hh signaling (in words) (mSmoG115S): activate
Activation of Hh signaling (in words) (mSmoD99A): defective
Compound: CC(C)CCC[C@@H](C)[C@H]1CC[C@H]2[C@@H]3CC=C4C[C@@H](O)CC[C@]4(C)[C@H]3CC[C@]12C [cholesterol]
Synergy with Shh [5]: synergizes
Rescue of Smo recruitment to cilia in response to Shh [1]: rescued

Kd (XSmoCRD): 0.225 µM
Kd (XSmo ectodomain [6]): 0.138 µM
Compound: BODIPY-20(S)-hydroxycholesterol [BODIPY-20(S)-OHC]

Kd (XSmoCRD): 1.36 µM
Kd (XSmo ectodomain [6]): 1.4 µM
Compound: BODIPY-22-azacholesterol [BODIPY-22-NHC]
